Converted amounts (≈) assume the structure as drawn.
Assays:
[1] = tested on: Mycobacterium tuberculosis; test: Inhibition of multidrug-resistant Mycobacterium tuberculosis PT20 clinical isolate QcrB assessed as reduction in bacterial growth by resazurin reduction microplate assay
Outline: (§1)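 REMA in Middlebrook 7H9 with 10% ADC and 5% DMSO. Compounds come from 2 mg/mL DMSO stocks as 10-point 2-fold serial dilutions, with a top concentration of 5–40 µg/mL set by solubility. MIC is the lowest concentration preventing resazurin blue-to-pink conversion. Three independent experiments; the modal or highest value is reported, in µM.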

[2] = Ratio of MIC for inhibition of Mycobacterium tuberculosis QcrB T313A mutant to MIC for inhibition of Mycobacterium tuberculosis H37Rv ATCC 27294 QcrB assessed as reduction in bacterial growth
[3] = tested on: Mycobacterium tuberculosis; test: Inhibition of multidrug-resistant Mycobacterium tuberculosis PT2 clinical isolate QcrB assessed as reduction in bacterial growth by resazurin reduction microplate assay; outline: as §1
[4] = tested on: Mycobacterium tuberculosis; test: Inhibition of Mycobacterium tuberculosis QcrB T313A mutant assessed as reduction in bacterial growth by resazurin reduction microplate assay; outline: as §1
[5] = tested on: Mycobacterium tuberculosis; test: Inhibition of multidrug-resistant Mycobacterium tuberculosis PT12 clinical isolate QcrB assessed as reduction in bacterial growth by resazurin reduction microplate assay; outline: as §1

| Compound | MIC [1] | Ratio [2] | MIC [3] | MIC [4] | MIC [5] |
| --- | --- | --- | --- | --- | --- |
| COc1ccc2nc(C)cc(OCc3ccc(C(C)C)cc3)c2c1 | 0.2 µM (≈ 0.0643 µg/mL) | > 4 | 0.5 µM (≈ 0.161 µg/mL) | 7.8 µM (≈ 2.51 µg/mL) | 1 µM (≈ 0.321 µg/mL) |
| COc1ccc2nc(C)cc(OCC(=O)c3cccc(Cl)c3)c2c1 | 0.2 µM (≈ 0.0684 µg/mL) | > 4 | 0.5 µM (≈ 0.171 µg/mL) | 7.3 µM (≈ 2.5 µg/mL) | 0.9 µM (≈ 0.308 µg/mL) |
| COc1ccc2nc(C)cc(OCC(=O)c3ccccc3)c2c1 | 1 µM (≈ 0.307 µg/mL) | > 4 | 2 µM (≈ 0.615 µg/mL) | 32.5 µM (≈ 9.99 µg/mL) | 2 µM (≈ 0.615 µg/mL) |
| CO[C@H]1/C=C/O[C@@]2(C)Oc3c(C)c(O)c4c(O)c(c(/C=N/N5CCN(C)CC5)c(O)c4c3C2=O)NC(=O)/C(C)=C\C=C\[C@H](C)[C@H](O)[C@@H](C)[C@@H](O)[C@@H](C)[C@H](OC(C)=O)[C@@H]1C | 12.2 µM (≈ 10 µg/mL) | – | > 48.6 µM | – | > 48.6 µM |
| NNC(=O)c1ccncc1 | 146 µM (≈ 20 µg/mL) | – | – | 2.3 µM (≈ 0.315 µg/mL) | 72.9 µM (≈ 10 µg/mL) |
| COc1ccc2nc(C)cc(OCc3ccc(Cl)c(Cl)c3)c2c1 | 0.2 µM (≈ 0.0696 µg/mL) | > 4 | 0.2 µM (≈ 0.0696 µg/mL) | 14.4 µM (≈ 5.01 µg/mL) | 0.5 µM (≈ 0.174 µg/mL) |
